pIC50, pKi: −log10 of the molar value.
What was measured:
[1] = tested on: Vero; assay: Relative antiplasmodial activity to cytotoxicity in Plasmodium falciparum Csl-2 infected Vero cells; type: functional
[2] = tested on: KB; assay: In vitro cytotoxicity against Plasmodium falciparum infected KB cell line; type: functional, cell-based; conditions: Homo sapiens
Summary of the method: (§1)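 Cytotoxicity (IC50, μM) run against three mammalian lines: Vero (African green monkey kidney fibroblasts), KB (human epidermoid carcinoma) and BC (human breast cancer). Testing followed the Skehan et al. protocol.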

[3] = tested on: BC; assay: Relative antiplasmodial activity to cytotoxicity in Plasmodium falciparum TM4/8.2 infected BC cells; type: functional
[4] = tested on: KB; assay: Relative antiplasmodial activity to cytotoxicity in Plasmodium falciparum Csl-2 infected KB cells; type: functional
[5] = target: Bifunctional dihydrofolate reductase-thymidylate synthase (Plasmodium falciparum K1, UniProt P13922, C59R/I164L/N51I/S108N); assay: Binding affinity towards mutant dihydrofolate reductase (N51I+C59R+S108N+I164L DHFR) of Plasmodium falciparum
Chain of Bifunctional dihydrofolate reductase-thymidylate synthase (Plasmodium falciparum K1, UniProt P13922, C59R/I164L/N51I/S108N) (P13922 whole entry, looked up, stated change not applied): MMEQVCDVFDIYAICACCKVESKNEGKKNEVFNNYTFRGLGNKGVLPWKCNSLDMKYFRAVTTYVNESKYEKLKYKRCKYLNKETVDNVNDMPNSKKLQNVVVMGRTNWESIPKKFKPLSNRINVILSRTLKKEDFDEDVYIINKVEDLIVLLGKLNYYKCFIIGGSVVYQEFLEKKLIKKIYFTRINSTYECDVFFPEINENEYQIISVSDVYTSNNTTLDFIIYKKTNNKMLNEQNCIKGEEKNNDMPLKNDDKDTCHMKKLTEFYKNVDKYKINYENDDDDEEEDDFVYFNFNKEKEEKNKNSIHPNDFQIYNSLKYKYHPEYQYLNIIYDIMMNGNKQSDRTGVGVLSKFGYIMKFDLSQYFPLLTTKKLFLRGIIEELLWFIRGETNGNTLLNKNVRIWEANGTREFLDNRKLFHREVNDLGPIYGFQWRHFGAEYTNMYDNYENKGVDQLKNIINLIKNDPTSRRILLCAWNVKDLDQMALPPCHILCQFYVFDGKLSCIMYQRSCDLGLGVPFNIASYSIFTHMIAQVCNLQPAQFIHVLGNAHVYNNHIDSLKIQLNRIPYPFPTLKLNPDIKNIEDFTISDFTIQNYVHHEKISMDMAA

[6] = tested on: KB; assay: Relative antiplasmodial activity to cytotoxicity in Plasmodium falciparum V1/S infected KB cells; type: functional
[7] = tested on: BC; assay: In vitro cytotoxicity against BC cell line.; conditions: Homo sapiens
[8] = tested on: KB; assay: Relative antiplasmodial activity to cytotoxicity in Plasmodium falciparum TM4/8.2 infected KB cells; type: functional
[9] = target: Bifunctional dihydrofolate reductase-thymidylate synthase (Plasmodium falciparum K1) (UniProt P13922); assay: Ratio of binding affinity for mutant (N51I+C59R+S108N) to that of wild type dihydrofolate reductase
Chain of Bifunctional dihydrofolate reductase-thymidylate synthase (Plasmodium falciparum K1) (P13922 whole entry, looked up): as the sequence (P13922 whole entry, looked up, stated change not applied) above
Summary of the method: (§2)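 Each ratio is Ki for the mutant PfDHFR divided by Ki for wild-type PfDHFR. The recombinant enzymes were expressed in E. coli BL21(DE3)pLysS and purified on methotrexate-Sepharose. Ki was derived assuming inhibitors compete with substrate binding.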

[10] = tested on: Vero; assay: Relative antiplasmodial activity to cytotoxicity in Plasmodium falciparum V1/S infected Vero cells; type: functional
[11] = tested on: Vero; assay: Relative antiplasmodial activity to cytotoxicity in Plasmodium falciparum TM4/8.2 infected Vero cells; type: functional
[12] = tested on: Vero; assay: In vitro cytotoxicity against Plasmodium falciparum infected vero cell line.; type: functional, cell-based; conditions: Chlorocebus sabaeus; summary of the method: as §1
[13] = target: Bifunctional dihydrofolate reductase-thymidylate synthase (Plasmodium falciparum K1, UniProt P13922, C59R/N51I/S108N); assay: Binding affinity towards mutant dihydrofolate reductase (N51I+C59R+S108N DHFR) of Plasmodium falciparum
Chain of Bifunctional dihydrofolate reductase-thymidylate synthase (Plasmodium falciparum K1, UniProt P13922, C59R/N51I/S108N) (P13922 whole entry, looked up, stated change not applied): as above

[14] = tested on: Bifunctional dihydrofolate reductase-thymidylate synthase (Plasmodium falciparum K1), P13922 [UNDEFINED MUTATION]; assay: Ratio of binding affinity for mutant (N51I+C59R+S108N+I164L) to that of wild type dihydrofolate reductase; summary of the method: as §2
Chain of Bifunctional dihydrofolate reductase-thymidylate synthase (Plasmodium falciparum K1), P13922 [UNDEFINED MUTATION] (P13922 whole entry, looked up, stated change not applied): as above

[15] = target: Bifunctional dihydrofolate reductase-thymidylate synthase (Plasmodium falciparum K1, UniProt P13922, C59R/I164L/S108N); assay: Binding affinity towards mutant dihydrofolate reductase (C59R+S108N+I164L DHFR) of Plasmodium falciparum
Chain of Bifunctional dihydrofolate reductase-thymidylate synthase (Plasmodium falciparum K1, UniProt P13922, C59R/I164L/S108N) (P13922 whole entry, looked up, stated change not applied): as above

[16] = tested on: BC; assay: Relative antiplasmodial activity to cytotoxicity in Plasmodium falciparum Csl-2 infected BC cells; type: functional
[17] = tested on: Bifunctional dihydrofolate reductase-thymidylate synthase (Plasmodium falciparum K1), P13922 [UNDEFINED MUTATION]; assay: Ratio of binding affinity for mutant (C59R+S108N+I164L) to that of wild type dihydrofolate reductase; summary of the method: as §2
[18] = tested on: Bifunctional dihydrofolate reductase-thymidylate synthase (Plasmodium falciparum K1), P13922 [UNDEFINED MUTATION]; assay: Ratio of binding affinity for mutant (A16V+S108T) to that of wild type dihydrofolate reductase; summary of the method: as §2
[19] = target: Bifunctional dihydrofolate reductase-thymidylate synthase (Plasmodium falciparum K1, UniProt P13922, A16V/S108T); assay: Binding affinity towards mutant dihydrofolate reductase (A16V+S108T DHFR) of Plasmodium falciparum.
Chain of Bifunctional dihydrofolate reductase-thymidylate synthase (Plasmodium falciparum K1, UniProt P13922, A16V/S108T) (P13922 whole entry, looked up, stated change not applied): as above

Compound	Safety ratio [1]	pIC50 [2]	Safety ratio [3]	Safety ratio [4]	pKi [5]	Safety ratio [6]	pIC50 [7]	Safety ratio [8]	Ratio [9]	Safety ratio [10]	Safety ratio [11]	pIC50 [12]	pKi [13]	Ratio [14]	pKi [15]	Safety ratio [16]	Ratio [17]	Ratio [18]	pKi [19]
CC(=O)OCCCc1nc(N)nc(N)c1-c1cccc(Cl)c1	27.8	4.77	6.3	9.4	7.50	3.2	5.00	10.6	0.6	9.4	31.3	4.30	8.74	10.1	8.49	5.6	1	–	–
CCCCCCCC1N=C(N)N=C(N)N1c1cccc(Cl)c1 (centres undefined)	>357	6.00	45	7.1	9.10	0.4	5.74	25	0.4	>20	>1250	< 4.30	9.00	0.3	9.52	12.9	0.1	1.4	8.42
CC(C)C1(C)N=C(N)N=C(N)N1c1cccc(Cl)c1 (centres undefined)	–	–	–	–	6.33	–	–	–	7.7	–	–	–	6.71	18.1	6.67	–	8.4	85	5.66
Nc1nc(N)c(-c2ccccc2)c(CCCOC(=O)c2ccccc2)n1	–	–	–	–	7.85	–	–	–	0.2	–	–	–	9.15	4.1	8.57	–	0.8	–	–
CCCOc1ccc(C2N=C(N)N=C(N)N2c2cccc(Cl)c2)cc1 (centres undefined)	>17.2	5.22	120	2.1	8.57	2.1	4.52	24	–	>17.2	>200	< 4.30	8.68	–	9.30	10.3	–	–	8.03
Nc1nc(N)c(-c2cccc(Cl)c2)c(CCCOC(=O)c2ccccc2)n1	32.1	5.08	4.5	4.4	8.44	1.1	5.02	4	0.5	8.1	29	4.21	9.10	2.4	9.10	5	0.5	–	–
NC1=NC(c2ccccc2)N(c2ccc(Cl)cc2)C(N)=N1 (centres undefined)	–	–	–	–	5.61	–	–	–	–	–	–	–	6.71	–	5.73	–	–	–	–
NC1=NC(c2ccc(Oc3ccccc3)cc2)N(c2cccc(Cl)c2)C(N)=N1 (centres undefined)	>15.2	5.40	8.3	1.2	8.89	1.2	5.28	6.2	1.2	>15.2	>76.9	< 4.30	9.05	1.9	9.52	1.6	0.5	3.9	8.57
NC1=NC(c2ccc(Oc3ccccc3)cc2)N(c2ccc(Cl)cc2)C(N)=N1 (centres undefined)	>10.4	5.15	71.7	1.5	6.65	1	5.07	58.3	73.1	>7.2	>417	< 4.30	7.53	555	6.84	1.8	363	9.5	8.42
CCCC1(C)N=C(N)N=C(N)N1c1cccc(Cl)c1 (centres undefined)	>1724	3.96	356	379	7.40	1.1	4.19	611	2.1	454	>2778	< 3.30	8.01	8.53	7.48	221	7.2	102	6.33
Nc1nc(N)c(-c2cccc(Cl)c2)c(CCCOC(=O)OCc2ccccc2)n1	2.7	5.80	1.9	0.8	8.44	0.3	5.44	0.8	0.9	0.9	2.7	5.28	8.96	3	9.10	1.9	0.7	–	–
NC1=NC(c2cccc(Oc3ccccc3)c2)N(c2ccc(Cl)cc2)C(N)=N1 (centres undefined)	–	–	–	–	6.62	–	–	–	47.1	–	–	–	7.63	478	6.88	–	264	5.4	8.57
Nc1nc(N)c(-c2cccc(Cl)c2)c(CCCO)n1	11.7	5.00	13.6	5.3	7.24	1.6	4.82	9.2	0.25	3.6	20.3	4.65	8.64	6.1	7.54	7.9	3.2	–	–
CCc1nc(N)nc(N)c1-c1ccccc1	–	–	–	–	7.49	–	–	–	–	–	–	–	8.52	–	7.60	–	–	–	–
CC1(C)N=C(N)N=C(N)N1c1cccc(Cl)c1	–	5.40	–	–	–	–	5.05	–	–	–	–	4.31	–	–	–	–	–	–	–
CCCC1(C)N=C(N)N=C(N)N1c1ccc(Cl)cc1 (centres undefined)	–	–	–	–	5.35	–	–	–	160	–	–	–	6.25	1270	5.44	–	1040	2640	5.03
CC(C)C1(C)N=C(N)N=C(N)N1c1ccc(Cl)cc1 (centres undefined)	–	–	–	–	< 5.00	–	–	–	37.5	–	–	–	5.86	> 274	5.34	–	127	1230	4.35
CCCCCCC1(C)N=C(N)N=C(N)N1c1ccc(Cl)cc1 (centres undefined)	–	–	–	–	7.16	–	–	–	18.8	–	–	–	7.95	115	7.38	–	69.6	1590	6.02
NC1=NC(c2cccc(OCc3ccccc3)c2)N(c2ccc(Cl)cc2)C(N)=N1 (centres undefined)	–	–	–	–	6.20	–	–	–	315	–	–	–	6.66	911	6.11	–	1100	8.9	8.21
Nc1nc(N)c(-c2ccccc2)c(CCCO)n1	–	–	–	–	6.26	–	–	–	0.7	–	–	–	7.23	6.5	6.92	–	1.4	–	–
CC(=O)OCCCc1nc(N)nc(N)c1-c1ccccc1	–	–	–	–	6.63	–	–	–	0.5	–	–	–	8.30	22.3	7.74	–	1.7	–	–
